Compound activity: PubChem BioAssay, several laboratories
Most compounds without a hit are left out; they make up all but 1.4% or so of the library.
CDK5 inh: inhibitors of human CDK5/p35 kinase, primary screen, biochemical, single concentration; Cyclin-dependent kinase 5 (Homo sapiens) + Cyclin-dependent kinase 5 activator 1 (Homo …; Recombinant CDK5/p35, ADP-Glo luminescence, 60 min; inhibition, % at 10 µM; actives 0.01% (n = 330,000);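 active = highest replicate inhibition of at least 50% and at least 75% of replicates reaching 50%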;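 note: plate controls were DMSO neutral control for no effect and GW8510 at 10 µM for full effect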
Target sequence (Q00535 whole entry, looked up): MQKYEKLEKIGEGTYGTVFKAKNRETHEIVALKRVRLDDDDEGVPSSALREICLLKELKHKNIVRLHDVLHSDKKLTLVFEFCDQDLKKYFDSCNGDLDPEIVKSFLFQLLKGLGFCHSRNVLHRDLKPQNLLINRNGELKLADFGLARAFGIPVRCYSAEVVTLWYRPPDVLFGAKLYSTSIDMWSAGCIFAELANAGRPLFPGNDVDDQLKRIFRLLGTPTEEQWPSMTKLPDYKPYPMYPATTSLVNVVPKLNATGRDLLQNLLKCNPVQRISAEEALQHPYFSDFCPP
Target sequence (Q15078 whole entry, looked up): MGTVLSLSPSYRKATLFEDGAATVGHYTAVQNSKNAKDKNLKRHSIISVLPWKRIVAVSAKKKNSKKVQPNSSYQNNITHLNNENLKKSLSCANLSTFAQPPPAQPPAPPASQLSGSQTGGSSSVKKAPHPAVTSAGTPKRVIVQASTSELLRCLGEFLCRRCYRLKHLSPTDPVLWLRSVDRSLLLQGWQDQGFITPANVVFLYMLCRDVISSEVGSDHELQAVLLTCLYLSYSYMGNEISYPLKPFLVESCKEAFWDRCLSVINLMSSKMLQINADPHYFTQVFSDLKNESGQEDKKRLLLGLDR
PvdQ acylase: P. aeruginosa PvdQ acylase inhibitors, primary screen, biochemical, fluorescence, plate reader and imaging, single point; PvdQ acylase [Pseudomonas aeruginosa LESB58]; purified PvdQ acylase; inhibition, % at 10 µM; actives 0.063% (n = 340,000); in the data active = inhibition above about 30%, passing the limit was not always enough;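 note: 0% = vehicle neutral wells and 100% = reference inhibitor wells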
TbMetRS inhib: T. brucei MetRS inhibitors, primary screen, biochemical, luminescence; purified T. brucei MetRS, ATP depletion, Kinase-Glo luminescence; actives 0.4% (n = 360,000); AID 624268, 2012; inhibition, % at 11.9 µM;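 active = inhibition above a per-plate cutoff of the control wells' mean inhibition plus 3 SD, cut at about 5.5% in these data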;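 note: 0% = DMSO wells median and 100% = median of wells with control inhibitor compound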
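Material: parasite MetRS enzyme / Replication: singlicate, one well per compound / Signal: luminescence of leftover ATP / Schedule: 2 h aminoacylation at 25 °C after 15 min preincubation / Medium: HEPES-MgCl2-KCl buffer plus DTT, spermine, BSA, pyrophosphatase / Doses: 11.9 µM single point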
DYRK1A inh: rat Dyrk1A kinase inhibitors, primary screen, biochemical, single point, plate reader; Dual specificity tyrosine-phosphorylation-regulated kinase 1A (Rattus norvegicus), Q63470; ADP-Glo luminescence, NFATc1 peptide; inhibition, % at 12.5 µM; actives 0.43% (n = 310,000); AID 504441, 2011; in the data active = inhibition above about 50%;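 note: plate controls were vehicle with enzyme for no effect and no enzyme for full effect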
CAL PDZ FP-1: untagged CAL PDZ binding inhibitors, primary screen, biochemical, fluorescence polarization, HTS | inhibition, % at 24.9 µM | actives 0.92% (n = 300,000) | Golgi-associated PDZ and coiled-coil motif-containing protein (Homo sapiens), Q9HD26 | purified CAL PDZ, TMR-peptide fluorescence polarization, 1 h | AID 602252, 2012;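 active = mean inhibition of at least 30% with at least half of replicates also reaching 30%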;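 note: 0% = DMSO neutral control and 100% = excess unlabeled competitor peptide PRC23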
CAL PDZ FP-2: CAL PDZ peptide-binding inhibitors, primary screen, biochemical, fluorescence polarization, Cer-tagged CAL PDZ, HTS | purified CAL PDZ, TMR-peptide fluorescence polarization, 1 h | actives 0.02% (n = 330,000) | inhibition, % at 20 µM | Golgi-associated PDZ and coiled-coil motif-containing protein (Homo sapiens), Q9HD26;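 active = highest replicate inhibition of at least 40%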;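 note: plate controls were DMSO neutral control wells for no effect and unlabeled competitor peptide control wells for full effect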
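Test system: purified CerCALP PDZ construct; Compound dosing: one concentration, 20 µM compound; Also added: TMR-labelled reporter peptide T*-PRC34 bound in PDZ groove; Read-out: inhibition from polarization loss; Controls: unlabelled peptide and DMSO controls; Signal: FP readout, S and P plane fluorescence; Incubation: 1 h at RT.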
ADP-Glo artifact: ADP-Glo luciferase interference without Dyrk1A, dose response, artefact control for Dyrk1A inhibitor project, biochemical, luminescence, cherry-pick, set 02. AID 588348, 2011. ADP-Glo luciferase artifact assay, no Dyrk1A. shares compounds with DYRK1A inh. 1,300 tested, under 10 active. AC50, µM (top dose mostly 12 µM), for the others: at the highest dose activity change, negative = inhibition;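 active = fitted half-maximal dose AC50 no more than ten times the top valid tested dose, with luminescence dropping as dose rises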
Active calls of the source: *.

Results for COc1ccccc1N1CCN(S(=O)(=O)CCNC(=O)CCc2ccccc2)CC1 ?
TbMetRS inhib: 0

Results for COc1ccc2[nH]c3c(c2c1)CCNC3=O ?
CDK5 inh: 3; PvdQ acylase: -21; TbMetRS inhib: 0; DYRK1A inh: 65*; CAL PDZ FP-1: -7; CAL PDZ FP-2: 0; ADP-Glo artifact: 10%

How did COc1ccc(N/C=C2\C(=O)CCc3c2oc2cc(Cl)c(O)c(Cl)c32)cc1 do in these assays?
CDK5 inh: -1; PvdQ acylase: 1; TbMetRS inhib: 0; DYRK1A inh: 55*; CAL PDZ FP-1: -3; CAL PDZ FP-2: 0; ADP-Glo artifact: 9%

How did CC1=NN(c2ccccc2)C(=O)C1CCC#N (stereo unspecified) do in these assays?
TbMetRS inhib: 0

How did COC(=O)c1nccc2c1[nH]c1ccccc12 do in these assays?
CDK5 inh: 2; PvdQ acylase: -13; TbMetRS inhib: 0; DYRK1A inh: 66*; CAL PDZ FP-1: -2; CAL PDZ FP-2: -2; ADP-Glo artifact: 9%

What do the screens show for `CCOC(=O)C1CCCN(c2c(NCCCN3CCCC(C)C3)c(=O)c2=O)C1` (stereo unspecified)?
CDK5 inh: 2; PvdQ acylase: 3; TbMetRS inhib: -1; DYRK1A inh: 59*; CAL PDZ FP-2: -1; ADP-Glo artifact: 7%

What do the screens show for `Cc1sc2nc(SC3CCOC3=O)n(Cc3ccccc3)c(=O)c2c1C` (stereo unspecified)?
CDK5 inh: -1; PvdQ acylase: -4; TbMetRS inhib: 0; DYRK1A inh: 1; CAL PDZ FP-1: -1; CAL PDZ FP-2: -4

Results for Nc1ccc(C(=O)Nc2nc3ccccc3s2)cc1 ?
CDK5 inh: 0; PvdQ acylase: -2; TbMetRS inhib: -1; DYRK1A inh: 56*; CAL PDZ FP-2: -1; ADP-Glo artifact: 6%

What do the screens show for `COc1cc(-c2cc(C(=O)N(C)Cc3ccccc3)c3ccccc3n2)cc(OC)c1OC`?
CDK5 inh: -1; PvdQ acylase: -7; TbMetRS inhib: 0; DYRK1A inh: -1; CAL PDZ FP-1: -8; CAL PDZ FP-2: -3

How did CCOC(=O)C1=C[C@@H](C(C)(C)C)N(S(=O)(=O)c2ccccc2C)[C@H]1c1ccc(Cl)cc1 do in these assays?
TbMetRS inhib: -1

What do the screens show for `Cc1cccc(OCCCSc2nc3ccccc3[nH]2)c1`?
CDK5 inh: -1; PvdQ acylase: -7; TbMetRS inhib: 1; DYRK1A inh: -2; CAL PDZ FP-1: -2; CAL PDZ FP-2: 0

How did CC(=O)c1cccc(NC(=O)Nc2ccc3c(c2)N(C)C(=O)CS3)c1 do in these assays?
CDK5 inh: 1; PvdQ acylase: -12; TbMetRS inhib: 0; DYRK1A inh: 50*; CAL PDZ FP-1: -2; CAL PDZ FP-2: -1; ADP-Glo artifact: 8%

How did C=CCc1ccc(OCCOc2ccc(/C=N/n3cnnc3)cc2OCC)c(OC)c1 do in these assays?
CDK5 inh: 1; PvdQ acylase: 2; TbMetRS inhib: 1; DYRK1A inh: 60*; CAL PDZ FP-1: -2; CAL PDZ FP-2: 0; ADP-Glo artifact: 10%

Results for Fc1ccc(-c2nnc(CSc3nnc4ccccn34)o2)cc1 ?
CDK5 inh: -1; PvdQ acylase: -10; TbMetRS inhib: 0; DYRK1A inh: 3; CAL PDZ FP-2: -1

Results for C[C@@H]1CN([C@@H](C)CO)C(=O)c2ccccc2-c2ccccc2CO[C@@H]1CN(C)S(=O)(=O)c1ccc(C(F)(F)F)cc1 ?
TbMetRS inhib: 0

What do the screens show for `O=C(O)Cn1c(O)c(C=Nc2ccccc2)sc1=S`?
CDK5 inh: 1; PvdQ acylase: -11; TbMetRS inhib: 0; DYRK1A inh: -6; CAL PDZ FP-1: 0; CAL PDZ FP-2: 0

How did Cc1ccc(SCc2cc(=O)c3c(=O)n(-c4ccccc4)[nH]c3[nH]2)cc1 do in these assays?
CDK5 inh: -3; PvdQ acylase: 4; TbMetRS inhib: -1; DYRK1A inh: 1; CAL PDZ FP-1: 0; CAL PDZ FP-2: -2

What do the screens show for `Clc1ccc2nc3c4ccccc4cnn3c2c1`?
CDK5 inh: 1; PvdQ acylase: 33*; TbMetRS inhib: -1; DYRK1A inh: 24; CAL PDZ FP-1: -7; CAL PDZ FP-2: -6

What do the screens show for `COc1ccc(-c2nc(N)ncc2-c2ccccc2OC)c(O)c1`?
CDK5 inh: -3; PvdQ acylase: -9; TbMetRS inhib: 0; DYRK1A inh: 51*; CAL PDZ FP-1: -8; CAL PDZ FP-2: 0; ADP-Glo artifact: 7%

How did C[C@H](CO)N1C[C@H](C)[C@H](CN(C)S(C)(=O)=O)OCc2cnnn2CCCC1=O do in these assays?
TbMetRS inhib: 0

How did Cc1ccc(C(=O)NCCN2CCC(n3c(=O)[nH]c4ccccc43)CC2)cc1C do in these assays?
TbMetRS inhib: -1

What do the screens show for `Cc1ccc(NC2=C(N3CCCCC3)C(=O)c3ccccc3C2=O)cc1`?
CDK5 inh: 0; PvdQ acylase: -1; TbMetRS inhib: 0; DYRK1A inh: 52*; CAL PDZ FP-1: -3; CAL PDZ FP-2: -2; ADP-Glo artifact: 9%

How did COc1ccccc1Cc1c(-c2ccco2)nc2ccc(Br)cn12 do in these assays?
TbMetRS inhib: -1

What do the screens show for `COc1cc(CO)cc(Br)c1OCc1cccnc1`?
CDK5 inh: 0; PvdQ acylase: 9; TbMetRS inhib: -1; DYRK1A inh: 51*; CAL PDZ FP-1: 1; CAL PDZ FP-2: -4; ADP-Glo artifact: 9%

Results for COc1cc2ccccc2cc1C(=O)N/N=C/c1cccs1 ?
TbMetRS inhib: 0
